# From ChEMBL document CHEMBL4811253, “Flavonoid-triazolyl hybrids as potential anti-hepatitis C virus agents: Synthesis and biological evaluation” (Eur J Med Chem, 2021)
# Activity calls are given as the source filed them. No cut-off for these calls is given here.
# Experiments:
# Hepatitis C virus [1] = test: Antiviral activity against HCV JFH-1 in Huh7 cells infected with supernatant from 3 days at 30 uM of compound treated Huh7 cells with HCV JFH-1 infection assessed as reduction in HCV production by measuring viral RNA level measured after 48 hrs post re-infection by RT-PCR analysis; assay type: functional, organism-based; settings: Hepacivirus hominis, Huh-7, time 120.0 hrs
# Outline: (§1)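 Huh7 cells (1 × 10⁴/well, overnight) infected with HCV at MOI 0.1 for 6 h, virus washed out, then compound for 72 h (single 100 µg/mL screen; or 1, 3, 10, 30 µM dose series). Supernatant used to reinfect fresh Huh7 cells; 48 h later total RNA column-extracted and HCV RNA quantified by real-time RT-PCR. IFNa 10 U/mL as reference.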
# Hepatitis C virus [2] = test: Antiviral activity against HCV JFH-1 in Huh7 cells infected with supernatant from 3 days compound treated Huh7 cells with HCV JFH-1 infection assessed as reduction in HCV production by measuring viral RNA level measured after 48 hrs post re-infection by RT-PCR analysis; assay type: functional, organism-based; settings: for Activity: Hepacivirus hominis, Huh-7, time 3.0 day; for IC50: JFH-1, Huh-7; outline: as §1
# Hepatitis C virus [3] = test: Antiviral activity against HCV JFH-1 in Huh7 cells infected with supernatant from 72 hrs at 100 ug/ml compound treated Huh7 cells with HCV JFH-1 infection assessed as inhibition of HCV progeny virus production by measuring viral RNA level measured after 48 hrs post re-infection by RT-PCR analysis; assay type: functional, organism-based; settings: Hepacivirus hominis, Huh-7, dose 100.0 µg/ml, time 120.0 hrs; outline: as §1
# Hepatitis C virus [4] = test: Antiviral activity against HCV JFH-1 in Huh7 cells assessed as reduction in NS3 protein expression by Western blotting analysis; assay type: functional, organism-based; settings: Hepacivirus hominis, Huh-7, dose 1-100 µM
# Outline: (§2)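 Huh7 cells treated with compound at 1, 10 and 100 µM (concentrations as stated in text). Lysates in RIPA buffer, heated with Laemmli buffer at 95 °C for 10 min. Western blot probed with anti-NS3 (1/1000), anti-Core (1/3000) and anti-GAPDH (1/1000), HRP secondary antibodies, chemiluminescence detection.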
# Hepatitis C virus [5] = test: Antiviral activity against HCV JFH-1 in Huh7 cells assessed as reduction in HCV core protein expression by Western blotting analysis; assay type: functional, organism-based; settings: Hepacivirus hominis, Huh-7, dose 1-100 µM; outline: as §2
# Hepatitis C virus [6] = test: Antiviral activity against wild-type HCV infected in human Huh-7 cells assessed as inhibition of viral entry at 10 uM incubated for 24 hrs prior to infection and measured after 48 hrs post infection by RT-PCR; settings: Hepacivirus hominis, JFH-1
# Hepatitis C virus [7] = test: Antiviral activity against HCV JFH-1 infected in Huh7 cells assessed as inhibition of HCV replication at 10 uM after 72 hrs by luciferase reporter gene assay; assay type: functional, organism-based; settings: Hepacivirus hominis, Huh-7
# Outline: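 Huh7 cells transfected with subgenomic JFH1 replicon carrying luciferase (SGR-Luc-JFH1), then treated with compound; luciferase activity in cell extracts read after 72 h.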
# Hepatitis C virus [8] = test: Antiviral activity against HCV JFH-1 infected in Huh7 cells overexpressing mCherry-NLS-IPS protein at 100 ug/ml pre-infected with virus for 6 hrs followed by compound addition for 72 hrs by fluorescence assay; assay type: functional, organism-based; settings: Hepacivirus hominis, Huh-7, dose 100.0 µg/ml
# Outline: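 Huh7 cells carrying mCherry-NLS-IPS were made by transducing them with a recombinant virus from 293T cells (VSV-G, Pol and mCherry-NLS-IPS1 plasmids). These cells were seeded at 5×10⁴ per well overnight in DMEM with 10% FBS at 37 °C and 5% CO₂, then infected with HCV JFH1 (MOI 1) for 6 h. After washing they were cultured with compound for 72 h, with sofosbuvir as positive control. The readout was microscopic imaging of red fluorescence shifting from cytoplasm to nucleus after NS3/4A cleavage.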
# Huh-7 = test: Cytotoxicity against human Huh7 cells assessed as reduction in cell viability at 100 ug/ml incubated for 72 hrs by XTT assay; assay type: cell-based; settings: huh-7, 72 h, dose 100 µg/ml
# Outline: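 Huh7 cells (1 × 10⁴/well) seeded overnight, exposed to compound at 100 µg/mL for 72 h; viability by XTT (Cell Proliferation Kit II) per the kit instructions. Cells grown in DMEM with 10% FBS, 37 °C, 5% CO₂.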
# Hepatitis C virus [9] = test: Antiviral activity against HCV pseudo-particle infected in human Huh-7 cells assessed as inhibition of viral entry at 10 uM incubated for 24 hrs prior to infection and measured after 48 hrs post infection by bright Glo-luciferase reporter gene assay; assay type: functional, Hepacivirus hominis, JFH-1; parameters: scale not given: the % may be the effect or the level left
# Outline: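 Huh-7 cells (5 × 10³/well) pretreated with compound for 24 h, then infected with HCV pseudoparticles. Virus and compound washed out after 6 h of infection. Luciferase read with Bright-Glo reagent 48 h later.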
smiles,measurement,setting,value
CC1(C)C=Cc2cc(C3CC(=O)c4ccc(OCc5cn(Cc6ccc(F)cc6)nn5)cc4O3)ccc2O1 (stereo not drawn),Activity,Hepatitis C virus [1],Active
same,Activity,Hepatitis C virus [2],Dose-Dependent Effect
same,IC50,Hepatitis C virus [2],9 µM
same,Activity,Hepatitis C virus [3],Active
same,Activity,Hepatitis C virus [4],Dose-Dependent Effect
same,Activity,Hepatitis C virus [5],Dose-Dependent Effect
same,Activity,Hepatitis C virus [6],Active
same,Activity,Hepatitis C virus [7],inactive
same,Activity,Hepatitis C virus [8],Active
same,Activity,Huh-7,Non-Toxic
same,Activity,Hepatitis C virus [9],52%
CCCCCn1cc(COc2ccc3c(c2)OC(c2ccc4c(c2)C=CC(C)(C)O4)CC3=O)nn1 (stereo not drawn),Activity,Hepatitis C virus [3],Active
same,Activity,Hepatitis C virus [8],Active
same,Activity,Huh-7,Non-Toxic
CC1(C)C=Cc2cc(C3CC(=O)c4ccc(OCc5cn(Cc6ccccc6F)nn5)cc4O3)ccc2O1 (stereo not drawn),Activity,Huh-7,Non-Toxic
CCn1cc(COc2ccc3c(c2)OC(c2ccc4c(c2)C=CC(C)(C)O4)CC3=O)nn1 (stereo not drawn),Activity,Huh-7,Non-Toxic
CC1(C)C=Cc2cc(C3CC(=O)c4ccc(OCc5cn(Cc6ccccc6Cl)nn5)cc4O3)ccc2O1 (stereo not drawn),Activity,Hepatitis C virus [1],Active
same,Activity,Hepatitis C virus [2],Dose-Dependent Effect
same,IC50,Hepatitis C virus [2],5.29 µM
same,Activity,Hepatitis C virus [3],Active
same,Activity,Hepatitis C virus [4],Dose-Dependent Effect
same,Activity,Hepatitis C virus [5],Dose-Dependent Effect
same,Activity,Hepatitis C virus [6],Active
same,Activity,Hepatitis C virus [7],inactive
same,Activity,Hepatitis C virus [8],Active
same,Activity,Huh-7,Non-Toxic
same,Activity,Hepatitis C virus [9],34%
CC1(C)C=Cc2cc(C3CC(=O)c4ccc(O)cc4O3)ccc2O1 (stereo not drawn),Activity,Huh-7,Non-Toxic
CC1(C)C=Cc2cc(C3CC(=O)c4ccc(OCc5cn(Cc6ccc(C(F)(F)F)cc6)nn5)cc4O3)ccc2O1 (stereo not drawn),Activity,Huh-7,Non-Toxic
CC1(C)C=Cc2cc(C3CC(=O)c4ccc(OCc5cn(Cc6ccc(Br)cc6)nn5)cc4O3)ccc2O1 (stereo not drawn),Activity,Hepatitis C virus [3],Active
same,Activity,Hepatitis C virus [4],Dose-Dependent Effect
same,Activity,Hepatitis C virus [5],Dose-Dependent Effect
same,Activity,Hepatitis C virus [8],Active
same,Activity,Huh-7,Non-Toxic
CC1(C)C=Cc2cc(C3CC(=O)c4ccc(OCc5cn(Cc6ccc([N+](=O)[O-])cc6)nn5)cc4O3)ccc2O1 (stereo not drawn),Activity,Huh-7,Non-Toxic
CC1(C)C=Cc2cc(C3CC(=O)c4ccc(OCc5cn(Cc6ccccc6)nn5)cc4O3)ccc2O1 (stereo not drawn),Activity,Huh-7,Toxic
CC1(C)C=Cc2cc(C3CC(=O)c4ccc(OCc5cn(Cc6cc(Cl)cc(Cl)c6)nn5)cc4O3)ccc2O1 (stereo not drawn),Activity,Huh-7,Non-Toxic
COc1cc(Cn2cc(COc3ccc4c(c3)OC(c3ccc5c(c3)C=CC(C)(C)O5)CC4=O)nn2)cc(OC)c1 (stereo not drawn),Activity,Huh-7,Non-Toxic
Cc1ccc(Cn2cc(COc3ccc4c(c3)OC(c3ccc5c(c3)C=CC(C)(C)O5)CC4=O)nn2)cc1 (stereo not drawn),Activity,Huh-7,Non-Toxic
CC1(C)C=Cc2cc(C3CC(=O)c4ccc(OCc5cn(Cc6ccncc6)nn5)cc4O3)ccc2O1 (stereo not drawn),Activity,Huh-7,Toxic
CCCCCCn1cc(COc2ccc3c(c2)OC(c2ccc4c(c2)C=CC(C)(C)O4)CC3=O)nn1 (stereo not drawn),Activity,Hepatitis C virus [3],Active
same,Activity,Hepatitis C virus [8],Active
same,Activity,Huh-7,Non-Toxic
Cn1cc(COc2ccc3c(c2)OC(c2ccc4c(c2)C=CC(C)(C)O4)CC3=O)nn1 (stereo not drawn),Activity,Huh-7,Non-Toxic
CCCCn1cc(COc2ccc3c(c2)OC(c2ccc4c(c2)C=CC(C)(C)O4)CC3=O)nn1 (stereo not drawn),Activity,Huh-7,Non-Toxic
COc1cccc(Cn2cc(COc3ccc4c(c3)OC(c3ccc5c(c3)C=CC(C)(C)O5)CC4=O)nn2)c1 (stereo not drawn),Activity,Huh-7,Non-Toxic
CC1(C)C=Cc2cc(C3CC(=O)c4ccc(OCc5cn(Cc6cccc(F)c6)nn5)cc4O3)ccc2O1 (stereo not drawn),Activity,Huh-7,Non-Toxic
CCCCCCCCCn1cc(COc2ccc3c(c2)OC(c2ccc4c(c2)C=CC(C)(C)O4)CC3=O)nn1 (stereo not drawn),Activity,Huh-7,Non-Toxic
